Most compounds without a hit are left out; they make up all but 1.2% or so of the library.
ASAP1 inh – inhibitors of human ASAP1 ArfGAP activity, primary screen, biochemical, fluorescence polarization; Arf-GAP with SH3 domain, ANK repeat and PH domain-containing protein 1 (Homo sapiens), …; ASAP1-stimulated ARF1 GTP hydrolysis, GDP FP detection; inhibition, % at 16.5 µM; actives 0.19% (n = 360,000); in the data active = inhibition above about 25%;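 also: 0% = vehicle with enzyme and substrate and 100% = no enzyme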
GalR3 antagonist – GalR3 antagonists in HEK293 cells, primary screen, cell-based, fluorescence readout | actives 0.44% (n = 360,000) | Galanin receptor type 3 (Homo sapiens), O60755 | inhibition, % at 3 µM | AID 651719, 2012 | HEK293 GalR3-CNG cAMP membrane potential fluorescence; galR3 body fused to GalR1 C-terminus;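 active = inhibition above the screen-wide average plus 3 SD, cut at about 13% in these data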;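 also: forskolin and galanin both at EC90 stimulate the cells; cAMP rise reported by CNG channel membrane potential dye signal; 0% = forskolin plus galanin with DMSO and 100% = forskolin alone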
Rin1-Abl PPI inh – inhibitors of Rin1-Abl protein binding, primary screen, biochemical, TR-FRET. actives 0.4% (n = 360,000). inhibition, % at 7.35 µM. Tyrosine-protein kinase ABL1 (Homo sapiens) + Ras and Rab interactor 1 (Homo sapiens), …. AID 588664, 2011; in the data active = inhibition above about 5%, passing the limit was not always enough
ARFGAP1 inhibitor – inhibitors of rat ARFGAP1 GAP activity, primary screen, biochemical, fluorescence polarization, GDP tracer | AID 651572, 2012 | actives 0.26% (n = 360,000) | inhibition, % at 16.5 µM | ADP-ribosylation factor GTPase-activating protein 1 (Rattus norvegicus), Q62848 | Arfgap1-stimulated ARF1 GTP hydrolysis, GDP FP detection;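 active = inhibition above a per-plate limit, mean inhibition of low control wells plus 3 SD, cut at about 25% in these data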;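 also: 0% = DMSO wells with enzyme and 100% = wells lacking Arfgap1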
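System: truncated rat Arfgap1 GAP domain / Benchmarks: high control wells lacking Arfgap1, low control full reaction with DMSO / Times: compound-enzyme preincubation 20 min, reaction 120 min, detection 60 min, 25 °C / Repeats: one replicate per compound / Also added: human ARF1(Δ1-17)-GTP substrate / Measured by: Tracer-displacement fluorescence polarization with EDTA stop, 620/688 nm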
GalR3 antag conf – GalR3 antagonist hit confirmation, cell-based, fluorescence, triplicate; shares compounds with GalR3 antagonist; HEK293 GalR3 CNG cAMP biosensor, membrane potential fluorescence; galR3 fused to GalR1 carboxy tail; challenged with forskolin and galanin at EC90; inhibition, % at 3 µM; actives 59% (n = 1,600); AID 652245, 2013;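 active = inhibition above the primary screen's cutoff, the mean inhibition of all screened compounds plus 3 SD, cut at about 13% in these data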;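 also: 0% = forskolin plus galanin and 100% = forskolin alone with DMSO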
CNG parental – nonspecific cAMP agonists in parental HEK-CNG cells, counter-screen for GalR3 antagonist project, cell-based, fluorescence, high throughput | shares compounds with GalR3 antagonist | HEK293-CNG parental cells, cAMP membrane potential fluorescence; normalised: DMSO wells 0%, forskolin wells 100% | activation, % at 3 µM | actives 10% (n = 1,600); in the data active = activation above about 1.3%
Active calls of the source: *; x = not tested or not shown.

SMILES | ASAP1 inh | GalR3 antagonist | Rin1-Abl PPI inh | ARFGAP1 inhibitor | GalR3 antag conf | CNG parental
CCOc1ccc2nc(NC(=O)CSc3nc4c(c(=O)n(C)c(=O)n4C)n3C(C)C)sc2c1 | 16 | -2 | 2 | 13 | x | x
COc1ccccc1C(=O)O/N=C1/CCCc2c1ccc(OC)c2[N+](=O)[O-] | -15 | -2 | -2 | -10 | x | x
Cc1cc(CNC(=O)c2cccc([N+](=O)[O-])c2C)c2ccccc2n1 | 5 | 33* | -2 | -7 | 53* | 0
COc1ccc(-n2nnnc2C2(C)CCC(=O)N2Cc2ccccc2)cc1 (stereo not given) | 6 | -4 | x | 0 | x | x
CC(C)(C)OC(=O)N1CCC2CCN(CCc3ccccc3)CC21 (stereo not given) | -6 | 0 | x | -5 | x | x
COc1ccc(S(=O)(=O)NCc2ccccn2)cc1 | 13 | 15* | 2 | -1 | 20* | 0
OCCNCCOc1ccccc1F | 4 | 13* | 0 | 2 | 0 | 0
NC(=O)c1ncn([C@@H]2O[C@H](C(=O)N[C@H](Cc3c[nH]c4ccccc34)C(=O)N3CCN(C(=O)C4CC4)CC3)[C@@H](O)[C@H]2O)n1 | 9 | -8 | x | 3 | x | x
CC(C)CCn1c(N2CCc3ccccc3C2)nc2c1c(=O)[nH]c(=O)n2C | 0 | 15* | 1 | -1 | -1 | 0
C#CCNC(=O)C[C@H]1C[C@@]2(C(=O)OC)C(=C[C@H](C(C)(C)C)O[C@@H]2C)N(CCC2=CCCCC2)C1=O | -8 | -7 | x | 7 | x | x
CCSc1n[nH]c(=O)n1C | 7 | -5 | x | 6 | x | x
Cc1noc(C)c1COC(=O)c1cccc(S(=O)(=O)N2CCCCCC2)c1 | 6 | 80* | 1 | 4 | 84* | 0
COc1ccc(C(=O)NC2CCCc3c2cnn3-c2ccccc2F)cc1OC (stereo not given) | -6 | 68* | 1 | -12 | 42* | 0
Nc1nc(Cl)nc2c1ncn2[C@H]1C[C@H](O)[C@@H](CO)O1 | -7 | 49* | -2 | 3 | 57* | 1.3*
Cn1c(=O)c2c(nc(NC3CCCCC3)n2Cc2ccccc2)n(C)c1=O | -3 | 0 | -1 | -2 | x | x
COc1cccc2sc3cc(C#Cc4ccccn4)ccc3c(=O)c12 | 1 | -6 | -6 | 3 | x | x
CCCCCCCCN1C(=O)[C@@H](CC(=O)NCCCN2CCCC2=O)C[C@@]2(C(=O)OC)C1=C[C@H](C(C)(C)C)O[C@@H]2C | -1 | -7 | x | -11 | x | x
CCCc1[nH]nc2c1C(c1ccc(OC)c(CSC3=NCCS3)c1)C(C#N)=C(N)O2 (stereo not given) | 11 | 20* | -1 | 9 | 3 | 1
COC(=O)C1=C(C)N(Cc2ccccc2C(F)(F)F)C(=NCc2ccc(OC)cc2)NC1c1ccc(F)cc1 (stereo not given) | 3 | -7 | x | 8 | x | x
C[C@@H]1CNC(=O)c2c(C(=O)N3CCN(c4ccccc4)CC3)ncn21 | 7 | -6 | x | -6 | x | x
O=C(Nc1ccc(F)cc1F)N1CCCN(c2ccc(C(F)(F)F)cn2)CC1 | -3 | -7 | 1 | 1 | x | x
COc1ccc2[nH]c3c(c2c1)CCN1C(=O)N([C@@H](C)C(=O)NCCc2ccc(OC)c(OC)c2)C(=O)[C@]31C | -11 | 26* | -5 | 9 | -1 | 0
Cc1nc(C)n(CC(=O)N2CCCC(C(=O)c3cccc4ccccc34)C2)n1 (stereo not given) | -4 | 13* | 0 | -4 | -1 | 0
COc1ccccc1CC(=O)N1CCCc2ccccc21 | 8 | x | 0 | 1 | 3 | 1
Nc1ncnc2c1ncn2[C@@H]1O[C@H](CO)[C@@H](O)[C@H]1O | -3 | 112* | -2 | x | -20 | 5.8*
SMILES | ASAP1 inh | GalR3 antagonist | Rin1-Abl PPI inh | ARFGAP1 inhibitor | GalR3 antag conf | CNG parental
Cc1ccsc1C1C(C#N)=C(N)Oc2n[nH]c(C)c21 (stereo not given) | 14 | 30* | 0 | -4 | -1 | 0
COc1ccc(S(=O)(=O)N/N=C\c2ccc3c(c2)OCO3)c(OC)c1 | 4 | 100* | 0 | 1 | 73* | 0
COc1ccc(CN2CCC(CO)(Cc3cccc(C(F)(F)F)c3)CC2)cc1Cn1cccn1 | 4 | 16* | 0 | 5 | 4 | 3.9*
CCC(C)C(=O)Nn1c(C2CC2)nc2cc(OC)c(OC)cc2c1=O (stereo not given) | -7 | 25* | -3 | -3 | 29* | 0
CCCCN1CC(COCc2ccccc2)Oc2cccc(Oc3ccc(SC)c(C)c3)c2S1(=O)=O (stereo not given) | -6 | 0 | x | 2 | x | x
CN(Cc1ccccc1)C(=O)c1cccc(NC(=O)Cc2ccc(NC(=O)C3CCCN(S(=O)(=O)c4cccc([N+](=O)[O-])c4)C3)cc2)c1 (stereo not given) | 6 | -8 | x | 1 | x | x
OCc1cc(C(O)CNCCCCCCOCCCCc2ccccc2)ccc1O (stereo not given) | 0 | 19* | 9 | -3 | 32* | 9.1*
Cc1nc2cc(NC(=O)N3CCC(c4ccccc4)C3)ccc2n1C (stereo not given) | 4 | 31* | 0 | 10 | 0 | 0
CN(C(=O)c1ccc2c(c1)SC1=NS(=O)(=O)CCN12)C(c1ccccc1)c1ccccc1 | 11 | 31* | 1 | -6 | 30* | 0
O=C(Cn1cnc2ccccc2c1=O)Nc1ccc2c(c1)OCCO2 | 10 | -2 | 4 | 5 | x | x
COc1ccc(N(CC(=O)N/N=C/c2ccc(OC)c(OC)c2)S(=O)(=O)c2ccccc2)cc1 | 6 | 14* | 2 | 6 | 34* | 0
CN(Cc1ccccc1)C(=O)c1cccc(NC(=O)Cc2cccc(NC(=O)C3CCN(C(=O)CCc4ccccc4)CC3)c2)c1 | 10 | -6 | x | 6 | x | x
CC(C)SCCCOc1ccc(C(C)(C)C)cc1 | -4 | x | 2 | 11 | 4 | 0
COc1ccccc1C(=O)NC(C)c1cccc2ccccc12 (stereo not given) | 2 | -9 | -2 | 6 | x | x
Cc1ccc(S(=O)(=O)N2CCN(CCO)CC2)cc1-c1nnc2c3ccccc3c(C)nn12 | 2 | 30* | 0 | 2 | 43* | 2.9*
CCOc1cc(CNc2ccc3c(c2)OCCO3)cc(Br)c1OC | -16 | x | 0 | -5 | 0 | 1
Cc1cc(N2CCN(S(C)(=O)=O)C[C@@H]2C)ccc1N1CCN(Cc2ccccc2)[C@@H](C)C1 | -5 | -7 | x | -12 | x | x
O=C(CSc1nnc(-c2cccnc2)s1)Nc1ccnc2ccccc12 | 3 | 90* | -3 | 2 | 119* | 0

Source: PubChem
